Columns and labels:
Format in all cases: functional
Bipolaris maydis = assay: Fungicidal activity against Cochliobolus heterostrophus assessed as inhibition of mycelial elongation at 50 ug/mL incubated for 48 hr
In short: (§1)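 Poisoned-food plate assay on potato glucose agar: DMF stock of 500 mg/L mixed 1:9 into molten medium at 50 °C, poured and set, then seeded with a 4 mm mycelial disk. Plates inverted, incubated 28 °C for 48 h. Water as blank control. Colony radius (mm) measured, triplicate; inhibition I = [(C − T)/C] × 100% versus control radius. Field isolates from crops.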

[1] = tested on: Botryosphaeria berengeriana; assay: Fungicidal activity against Botryosphaeria berengeriana assessed as inhibition of mycelial elongation at 50 ug/mL incubated for 48 hr; in short: as §1
Fusarium graminearum = assay: Fungicidal activity against Fusarium graminearum assessed as inhibition of mycelial elongation at 50 ug/mL incubated for 48 hr
In short: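 Field isolate of G. zeae taken from crops. A 500 mg/L DMF stock (1 mL) was mixed with 9 mL molten potato glucose agar at 50 °C and poured into plates. A 4 mm mycelial disk was placed on each plate, which was inverted and kept at 28 °C for 48 h. Water served as the blank. Colony radius was measured in triplicate, and inhibition was calculated as (C−T)/C×100%.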

Botrytis cinerea = assay: Fungicidal activity against Botryotinia fuckeliana assessed as inhibition of mycelial elongation at 50 ug/mL incubated for 48 hr; in short: as §1
Rhizoctonia solani = assay: Fungicidal activity against Rhizoctonia solani assessed as inhibition of mycelial elongation at 50 ug/mL incubated for 48 hr; in short: as §1

SMILES	inhibition at 50 µg/mL (Bipolaris maydis) [%]	inhibition at 50 µg/mL [1] [%]	inhibition at 50 µg/mL (Fusarium graminearum) [%]	inhibition at 50 µg/mL (Botrytis cinerea) [%]	inhibition at 50 µg/mL (Rhizoctonia solani) [%]
CO/N=C(/C(=O)OC)c1ccccc1CO/N=C/c1c(C)nn(C)c1Oc1cccc([N+](=O)[O-])c1	64.3	77.8	62.9	98.8	91.6
CO/N=C(/C(=O)OC)c1ccccc1COc1ccccc1C [KRESOXIM-METHYL]	90.6	98.5	96.8	97.2	66.1
CO/N=C(/C(=O)OC)c1ccccc1CO/N=C/c1c(C)nn(C)c1Oc1ccc(Cl)cc1	92.9	92.6	80	100	100
CO/N=C(/C(=O)OC)c1ccccc1CO/N=C/c1c(C)nn(C)c1Oc1ccc(F)cc1	86.4	100	59.4	88.5	90.2
CO/N=C(/C(=O)OC)c1ccccc1CO/N=C/c1c(C)nn(C)c1OCC(F)(F)F	90.9	95.5	80	100	91.8
CO/N=C(/C(=O)OC)c1ccccc1CO/N=C/c1c(C)nn(C)c1OC	86.7	100	79.4	85.4	82.7
CO/N=C(/C(=O)OC)c1ccccc1CO/N=C/c1c(C)nn(C)c1Oc1ccccc1C	72.7	76.5	53.1	80.8	83.7
CO/N=C(/C(=O)OC)c1ccccc1CO/N=C/c1c(C)nn(C)c1Oc1ccccc1F	68.2	88.2	50	84.6	83.7
CCCOc1c(/C=N/OCc2ccccc2/C(=N\OC)C(=O)OC)c(C)nn1C	85	93.8	78.4	87.1	87.8
CCOc1c(/C=N/OCc2ccccc2/C(=N\OC)C(=O)OC)c(C)nn1C	92.6	100	90.5	96.8	92.5
CO/N=C(/C(=O)OC)c1ccccc1CO/N=C/c1c(C)nn(C)c1Oc1cccc(C(F)(F)F)c1	68.2	88.2	68.8	92.3	83.7
CO/N=C(/C(=O)OC)c1ccccc1CO/N=C/c1c(C)nn(C)c1Oc1cccc(C)c1	81.8	100	96.9	80.8	88
CO/N=C(/C(=O)OC)c1ccccc1CO/N=C/c1c(C)nn(C)c1Oc1ccc(Cl)cc1Cl	92.9	96.3	88.6	100	99
CO/N=C(/C(=O)OC)c1ccccc1CO/N=C/c1c(C)nn(C)c1Oc1ccc(C)cc1	72.7	88.2	50	80.8	90.2
